Results from ChEMBL document CHEMBL1145427, “Quick assembly of 1,4-diphenyltriazoles as probes targeting beta-amyloid aggregates in Alzheimer's disease” (J Med Chem, 2007).
One block for each molecule: values may come before it.

Columns and labels:
[1] = Displacement of [125I]IMPY from beta amyloid protein plaques in Alzheimer's disease patient brain; parameters: species or system Homo sapiens
Procedure, shortened: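 Competition binding to pooled gray-matter homogenates from four AD brains (approximately 100 mg wet tissue/mL in PBS pH 7.4; 20–50 μg per tube). [125I]2 at 0.04–0.06 nM; inhibitors 10^-5–10^-10 M in PBS with 0.1% BSA; final volume 1 mL. Nonspecific binding with 600 nM 2. Incubated 37 °C, 2 h; GF/B filtration, gamma counting. Ki from nonlinear regression.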

Zone of skin [2] = test: Biodistribution in ICR mouse skin at 5 to 10 uCi, iv after 1 hr; format: ADME, organism-based; details: in vivo
Procedure, shortened: (§1)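 Male ICR mice (22–25 g) under isoflurane anesthesia; [125I] or [18F] tracer (5–10 μCi) in 0.15 mL of 0.1% bovine serum albumin solution injected into the tail vein. Groups of n = 3 per time point, killed by cervical dislocation. Organs removed, weighed and gamma-counted against diluted aliquots of injected dose, giving % dose/organ and % ID/g. Total blood activity assumed as 7% of body weight.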

Spleen [3] = test: Biodistribution in ICR mouse spleen at 5 to 10 uCi, iv after 30 mins; format: ADME, organism-based; details: in vivo, 0.5 h; procedure, shortened: as §1
Heart [4] = test: Biodistribution in ICR mouse heart at 5 to 10 uCi, iv after 1 hr; format: ADME, organism-based; details: in vivo; procedure, shortened: as §1
Blood [5] = test: Biodistribution in ICR mouse blood at 5 to 10 uCi, iv after 2 hrs; format: ADME, organism-based; details: in vivo; procedure, shortened: as §1
[6] = Partition coefficient, log P of the compound; format: physicochemical; details: octanol/water
Procedure, shortened: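 [125I] or [18F] tracer mixed with 3 g each of 1-octanol and 0.1 M phosphate buffer pH 7.4. Vortexed 3 min at room temperature, then centrifuged 5 min. Two 0.5 g samples from each layer counted; PC is the ratio of cpm/g in octanol to cpm/g in buffer. The octanol layer was repartitioned until values were consistent.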

Heart [7] = test: Biodistribution in ICR mouse heart at 5 to 10 uCi, iv after 2 mins; format: ADME, organism-based; details: in vivo; procedure, shortened: as §1
Kidney [8] = test: Biodistribution in ICR mouse kidney at 5 to 10 uCi, iv after 2 hrs; format: ADME, organism-based; details: in vivo; procedure, shortened: as §1
Kidney [9] = test: Biodistribution in ICR mouse kidney at 5 to 10 uCi, iv after 2 mins; format: ADME, organism-based; details: in vivo; procedure, shortened: as §1
Brain [10] = test: Biodistribution in ICR mouse brain at 5 to 10 uCi, iv after 1 hr; format: ADME, organism-based; details: in vivo; procedure, shortened: as §1
Lung [11] = test: Biodistribution in ICR mouse lung at 5 to 10 uCi, iv after 1 hr; format: ADME, organism-based; details: in vivo; procedure, shortened: as §1
Thyroid gland [12] = test: Biodistribution in ICR mouse thyroid at 5 to 10 uCi, iv after 2 mins; format: ADME, organism-based; details: in vivo; procedure, shortened: as §1
Heart [13] = test: Biodistribution in ICR mouse heart at 5 to 10 uCi, iv after 30 mins; format: ADME, organism-based; details: in vivo, 0.5 h; procedure, shortened: as §1
Lung [14] = test: Biodistribution in ICR mouse lung at 5 to 10 uCi, iv after 2 hrs; format: ADME, organism-based; details: in vivo; procedure, shortened: as §1
Brain [15] = test: Biodistribution in ICR mouse brain at 5 to 10 uCi, iv after 2 mins; format: ADME, organism-based; details: in vivo; procedure, shortened: as §1
Thyroid gland [16] = test: Biodistribution in ICR mouse thyroid at 5 to 10 uCi, iv after 2 hrs; format: ADME, organism-based; details: in vivo; procedure, shortened: as §1
Brain [17] = test: Biodistribution in ICR mouse brain at 5 to 10 uCi, iv after 30 mins; format: ADME, organism-based; details: in vivo, 0.5 h; procedure, shortened: as §1
Brain [18] = test: Biodistribution in ICR mouse brain at 5 to 10 uCi, iv after 2 hrs; format: ADME, organism-based; details: in vivo; procedure, shortened: as §1
Muscle tissue [19] = test: Biodistribution in ICR mouse muscle at 5 to 10 uCi, iv after 30 mins; format: ADME, organism-based; details: in vivo, 0.5 h; procedure, shortened: as §1
Kidney [20] = test: Biodistribution in ICR mouse kidney at 5 to 10 uCi, iv after 1 hr; format: ADME, organism-based; details: in vivo; procedure, shortened: as §1
Heart [21] = test: Biodistribution in ICR mouse heart at 5 to 10 uCi, iv after 2 hrs; format: ADME, organism-based; details: in vivo; procedure, shortened: as §1
Lung [22] = test: Biodistribution in ICR mouse lung at 5 to 10 uCi, iv after 2 mins; format: ADME, organism-based; details: in vivo; procedure, shortened: as §1
Thyroid gland [23] = test: Biodistribution in ICR mouse thyroid at 5 to 10 uCi, iv after 1 hr; format: ADME, organism-based; details: in vivo; procedure, shortened: as §1
Blood [24] = test: Biodistribution in ICR mouse blood at 5 to 10 uCi, iv after 30 mins; format: ADME, organism-based; details: in vivo, 0.5 h; procedure, shortened: as §1
Zone of skin [25] = test: Biodistribution in ICR mouse skin at 5 to 10 uCi, iv after 30 mins; format: ADME, organism-based; details: in vivo, 0.5 h; procedure, shortened: as §1
Liver [26] = test: Biodistribution in ICR mouse liver at 5 to 10 uCi, iv after 2 hrs; format: ADME, organism-based; details: in vivo; procedure, shortened: as §1
Thyroid gland [27] = test: Biodistribution in ICR mouse thyroid at 5 to 10 uCi, iv after 30 mins; format: ADME, organism-based; details: in vivo, 0.5 h; procedure, shortened: as §1
Spleen [28] = test: Biodistribution in ICR mouse spleen at 5 to 10 uCi, iv after 2 mins; format: ADME, organism-based; details: in vivo; procedure, shortened: as §1
Liver [29] = test: Biodistribution in ICR mouse liver at 5 to 10 uCi, iv after 2 mins; format: ADME, organism-based; details: in vivo; procedure, shortened: as §1
Blood [30] = test: Biodistribution in ICR mouse blood at 5 to 10 uCi, iv after 2 mins; format: ADME, organism-based; details: in vivo; procedure, shortened: as §1
Muscle tissue [31] = test: Biodistribution in ICR mouse muscle at 5 to 10 uCi, iv after 2 hrs; format: ADME, organism-based; details: in vivo; procedure, shortened: as §1
Spleen [32] = test: Biodistribution in ICR mouse spleen at 5 to 10 uCi, iv after 2 hrs; format: ADME, organism-based; details: in vivo; procedure, shortened: as §1
Zone of skin [33] = test: Biodistribution in ICR mouse skin at 5 to 10 uCi, iv after 2 mins; format: ADME, organism-based; details: in vivo; procedure, shortened: as §1
Kidney [34] = test: Biodistribution in ICR mouse kidney at 5 to 10 uCi, iv after 30 mins; format: ADME, organism-based; details: in vivo, 0.5 h; procedure, shortened: as §1
Zone of skin [35] = test: Biodistribution in ICR mouse skin at 5 to 10 uCi, iv after 2 hrs; format: ADME, organism-based; details: in vivo; procedure, shortened: as §1
Liver [36] = test: Biodistribution in ICR mouse liver at 5 to 10 uCi, iv after 1 hr; format: ADME, organism-based; details: in vivo; procedure, shortened: as §1
Liver [37] = test: Biodistribution in ICR mouse liver at 5 to 10 uCi, iv after 30 mins; format: ADME, organism-based; details: in vivo, 0.5 h; procedure, shortened: as §1
Muscle tissue [38] = test: Biodistribution in ICR mouse muscle at 5 to 10 uCi, iv after 1 hr; format: ADME, organism-based; details: in vivo; procedure, shortened: as §1
Spleen [39] = test: Biodistribution in ICR mouse spleen at 5 to 10 uCi, iv after 1 hr; format: ADME, organism-based; details: in vivo; procedure, shortened: as §1
Muscle tissue [40] = test: Biodistribution in ICR mouse muscle at 5 to 10 uCi, iv after 2 mins; format: ADME, organism-based; details: in vivo; procedure, shortened: as §1
Blood [41] = test: Biodistribution in ICR mouse blood at 5 to 10 uCi, iv after 1 hr; format: ADME, organism-based; details: in vivo; procedure, shortened: as §1
Lung [42] = test: Biodistribution in ICR mouse lung at 5 to 10 uCi, iv after 30 mins; format: ADME, organism-based; details: in vivo, 0.5 h; procedure, shortened: as §1

Ki [1]: 10 nM
SMILES: CN(C)c1ccc(-c2cn(-c3ccc(OCCO)cc3)nn2)cc1

Ki [1]: 8.4 nM
SMILES: CN(C)c1ccc(-c2cn(-c3ccc(OCCOCCOCCF)cc3)nn2)cc1

Ki [1]: 30 nM
SMILES: CNc1ccc(-c2cn(-c3ccc(OCCOCCOCCF)cc3)nn2)cc1

Drug uptake (Zone of skin [2]): 1.93 % ID/g
Drug uptake (Spleen [3]): 1.35 % ID/g
Drug uptake (Heart [4]): 0.78 % ID/g
Drug uptake (Blood [5]): 1.21 % ID/g
logP [6]: 3.4
Drug uptake (Heart [7]): 6.61 % ID/g
Drug uptake (Kidney [8]): 1.52 % ID/g
Drug uptake (Kidney [9]): 11.5 % ID/g
Drug uptake (Brain [10]): 0.64 % ID/g
Drug uptake (Lung [11]): 1.66 % ID/g
Drug uptake (Thyroid gland [12]): 3.17 % ID/g
Drug uptake (Heart [13]): 1.34 % ID/g
Drug uptake (Lung [14]): 1.43 % ID/g
Drug uptake (Brain [15]): 7.22 % ID/g
Drug uptake (Thyroid gland [16]): 89.1 % ID/g
Drug uptake (Brain [17]): 1.94 % ID/g
Drug uptake (Brain [18]): 0.29 % ID/g
Drug uptake (Muscle tissue [19]): 1.11 % ID/g
Drug uptake (Kidney [20]): 2.13 % ID/g
Drug uptake (Heart [21]): 0.56 % ID/g
Drug uptake (Lung [22]): 8.93 % ID/g
Drug uptake (Thyroid gland [23]): 17 % ID/g
Drug uptake (Blood [24]): 1.63 % ID/g
Drug uptake (Zone of skin [25]): 2.2 % ID/g
Drug uptake (Liver [26]): 2.49 % ID/g
Drug uptake (Thyroid gland [27]): 11 % ID/g
Drug uptake (Spleen [28]): 5.32 % ID/g
Drug uptake (Liver [29]): 17.4 % ID/g
Drug uptake (Blood [30]): 2.84 % ID/g
Drug uptake (Muscle tissue [31]): 0.36 % ID/g
Drug uptake (Spleen [32]): 0.69 % ID/g
Drug uptake (Zone of skin [33]): 0.71 % ID/g
Drug uptake (Kidney [34]): 3.66 % ID/g
Drug uptake (Zone of skin [35]): 1.19 % ID/g
Drug uptake (Liver [36]): 3.74 % ID/g
Drug uptake (Liver [37]): 6.93 % ID/g
Drug uptake (Muscle tissue [38]): 0.61 % ID/g
Drug uptake (Spleen [39]): 0.89 % ID/g
Drug uptake (Muscle tissue [40]): 0.76 % ID/g
Drug uptake (Blood [41]): 1.33 % ID/g
Drug uptake (Lung [42]): 2.55 % ID/g
SMILES: CN(C)c1ccc(-c2cn(-c3ccc([125I])cc3)nn2)cc1
